From ChEMBL document CHEMBL3751813, “Nonpeptidic Amphiphilic Xanthone Derivatives: Structure-Activity Relationship and Membrane-Targeting Properties” (J Med Chem, 2016)
Values after ≈ are worked out from the molar mass of the structure shown.

Legend:
Staphylococcus aureus [1] = assay: Antibacterial activity against clinical isolates of Staphylococcus aureus DM4001R after 24 hrs by […]; assay type: functional
Staphylococcus aureus [2] = assay: Antibacterial activity against clinical isolates of methicillin-resistant Staphylococcus aureus DM9808R after 24 hrs by […]; assay type: functional
Staphylococcus aureus [3] = assay: Antibacterial activity against clinical isolates of methicillin-resistant Staphylococcus aureus DM21455 after 24 hrs by […]; assay type: functional; settings: DM21455, 24 h
Bacillus cereus = assay: Antibacterial activity against clinical isolates of Bacillus cereus ATCC 11778 after 24 hrs by […]; assay type: functional; settings: ATCC 11778, 24 h
[4] = Hemolytic activity against New Zealand white rabbit RBC after 1 hr by microplate reader analysis; assay type: ADME, cell-based, Oryctolagus cuniculus, Erythrocyte; settings: rabbit red blood cells
In short: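 Rabbit RBCs spun from serum at 3,000 rpm for 10 min and washed twice in PBS. Mixed with compound in DMF at 4% v/v RBCs, 1 h at 37 °C. After centrifugation, hemoglobin in the supernatant read at 576 nm. 2% Triton X-100 was the positive control and 1% DMF the negative control.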

[5] = Selectivity index, ratio of HC50 for hemolytic activity against New Zealand white rabbit RBC to MIC for clinical isolates of Staphylococcus aureus DM4001
Staphylococcus aureus [6] = assay: Induction of membrane permeabilization in clinical isolates of Staphylococcus aureus DM4001 at MIC by SYTOX green uptake assay; assay type: functional
In short: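 Exponential-phase cells washed twice in 20 mM PBS pH 7 and adjusted to OD620 0.09. Given 3 µM SYTOX Green and kept in the dark until fluorescence was stable, then compound added. Fluorescence followed in a stirred cuvette at ex 504/em 523 nm. Melittin 10 µg/mL was the positive control. Run at least twice; one run reported.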

Staphylococcus aureus [7] = assay: Induction of membrane permeabilization in clinical isolates of Staphylococcus aureus DM4001 assessed as ATP leakage at MIC incubated for 10 mins by firefly luciferase based luminometry analysis; assay type: functional
In short: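 Exponential-phase cells washed twice in 20 mM PBS pH 7 and set to OD620 0.3. Exposed 10 min at 37 °C, then spun at 4000 rpm for 5 min. Supernatant mixed with luciferase reagent (1 mM DTT, 0.5 mM D-luciferin, 1.25 µg/mL firefly luciferase). Luminescence read over 30 cycles.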

SMILES	MIC (Staphylococcus aureus [1]) [µg/mL]	MIC (Staphylococcus aureus [2]) [µg/mL]	MIC (Staphylococcus aureus [3]) [µg/mL]	MIC (Bacillus cereus) [µg/mL]	HC50 at 1 h [4] [µg/mL]	Selectivity ratio [5]	Activity (Staphylococcus aureus [6]) [cps]	Activity (Staphylococcus aureus [7]) [µM]
CCN1CCN(CCCCOc2cc3oc4cc(OCCCCN5CCN(CC)CC5)c(OC)c(CC=C(C)C)c4c(=O)c3c(O)c2CC=C(C)C)CC1	25 (≈ 33.5 µM)	12.5 (≈ 16.7 µM)	6.25 (≈ 8.37 µM)	25 (≈ 33.5 µM)	138	5.5	15095	7.822
COc1c(OCCCCN2CCNCC2)cc2oc3cc(OCCCCN4CCNCC4)c(CC=C(C)C)c(O)c3c(=O)c2c1CC=C(C)C	6.25 (≈ 9.05 µM)	6.25 (≈ 9.05 µM)	12.5 (≈ 18.1 µM)	12.5 (≈ 18.1 µM)	72.1	11.5	24629	3.154
COc1c(OCCCCN2CCN(C)CC2)cc2oc3cc(OCCCCN4CCN(C)CC4)c(CC=C(C)C)c(O)c3c(=O)c2c1CC=C(C)C	6.25 (≈ 8.69 µM)	12.5 (≈ 17.4 µM)	12.5 (≈ 17.4 µM)	12.5 (≈ 17.4 µM)	32.3	5.2	7129	3.727
COc1c(OCCCCN2CCCCC2)cc2oc3cc(OCCCCN4CCCCC4)c(CC=C(C)C)c(O)c3c(=O)c2c1CC=C(C)C	0.78 (≈ 1.13 µM)	1.56 (≈ 2.26 µM)	1.56 (≈ 2.26 µM)	6.25 (≈ 9.07 µM)		24.7	2797	0.626
CCN(C)CCCCOc1cc2oc3cc(OCCCCN(C)CC)c(OC)c(CC=C(C)C)c3c(=O)c2c(O)c1CC=C(C)C	1.56 (≈ 2.45 µM)	6.25 (≈ 9.81 µM)	1.56 (≈ 2.45 µM)	6.25 (≈ 9.81 µM)	25.1	16.1	12456	1.734
COc1c(OCCCCN(C)C)cc2oc3cc(OCCCCN(C)C)c(CCC(C)C)c(O)c3c(=O)c2c1CCC(C)C	12.5 (≈ 20.4 µM)	25 (≈ 40.8 µM)	12.5 (≈ 20.4 µM)	12.5 (≈ 20.4 µM)	60.7	4.9		
COc1c(OCCCCn2cncn2)cc2oc3cc(OCCCCn4cncn4)c(CC=C(C)C)c(O)c3c(=O)c2c1CC=C(C)C	> 50	> 50	> 50	> 50	> 200		1979	0.416
COc1c(OCCCCN2CCC(O)CC2)cc2oc3cc(OCCCCN4CCC(O)CC4)c(CC=C(C)C)c(O)c3c(=O)c2c1CC=C(C)C	6.25 (≈ 8.67 µM)	3.12 (≈ 4.33 µM)	12.5 (≈ 17.3 µM)	6.25 (≈ 8.67 µM)	36	5.8	50250	5.938
COc1c(OCCCCNC(=N)N)cc2oc3cc(OCCCCNC(=N)N)c(CC=C(C)C)c(O)c3c(=O)c2c1CC=C(C)C	3.12 (≈ 4.91 µM)	6.25 (≈ 9.81 µM)	6.25 (≈ 9.81 µM)	6.25 (≈ 9.81 µM)	64.1	20.5	68378	2.237
CCCCCCN(C)CCCCOc1cc2oc3cc(OCCCCN(C)CCCCCC)c(OC)c(CC=C(C)C)c3c(=O)c2c(O)c1CC=C(C)C	50 (≈ 66.7 µM)	50 (≈ 66.7 µM)	50 (≈ 66.7 µM)	50 (≈ 66.7 µM)	> 200	> 4	74047	8.545
CCN(CCCCOc1cc2oc3cc(OCCCCN(CC)C(C)C)c(OC)c(CC=C(C)C)c3c(=O)c2c(O)c1CC=C(C)C)C(C)C	25 (≈ 36.1 µM)	12.5 (≈ 18 µM)	25 (≈ 36.1 µM)	12.5 (≈ 18 µM)	54.6	2.2	97824	5.407
COc1c(OCCCCn2cccn2)cc2oc3cc(OCCCCn4cccn4)c(CC=C(C)C)c(O)c3c(=O)c2c1CC=C(C)C	> 50	> 50	> 50	> 50	> 200		3445	0.31
CCN(CCO)CCCCOc1cc2oc3cc(OCCCCN(CC)CCO)c(OC)c(CC=C(C)C)c3c(=O)c2c(O)c1CC=C(C)C	6.25 (≈ 8.97 µM)	3.12 (≈ 4.48 µM)	6.25 (≈ 8.97 µM)	3.12 (≈ 4.48 µM)	31.8	5.1	112772	5.027
COc1c(OCCCCN2CCSCC2)cc2oc3cc(OCCCCN4CCSCC4)c(CC=C(C)C)c(O)c3c(=O)c2c1CC=C(C)C	> 50	> 50	> 50	> 50	> 200		7129	0.005
COc1c(OCCCCN(CCO)CCO)cc2oc3cc(OCCCCN(CCO)CCO)c(CC=C(C)C)c(O)c3c(=O)c2c1CC=C(C)C	3.12 (≈ 4.29 µM)	1.56 (≈ 2.14 µM)	0.78 (≈ 1.07 µM)	3.12 (≈ 4.29 µM)	60.6		59694	3.741
